Screens as filed in PubChem BioAssay.
CHRM4 PAM = potentiates acetylcholine response at human M4 receptor; CHO-K1 hM4/Gqi5, Fluo-8 calcium fluorescence, ACh EC20; 0% = ACh EC20, 100% = maximal ACh; activation, % at 3 µM; actives 0.4% (n = 360,000);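 active = activation above its plate's cutoff, the mean activation of sample wells plus 3 SD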
CHRM4 antagonist = antagonists of human muscarinic M4 receptor (CHRM4). P08173. CHO-hM4 cells, ACh EC80, Fluo-8 calcium fluorescence. inhibition, % at 3 µM. actives 0.73% (n = 360,000). AID 624125;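 active = inhibition above its plate's cutoff, the mean inhibition of sample wells plus 3 SD, cut at about 27% in these data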
CHRM5 agonist = agonists of human muscarinic M5 receptor (CHRM5); activation, % at 3 µM; CHO-K1 hM5 cells, Fluo-8 calcium fluorescence; 0% DMSO wells, 100% maximal acetylcholine response; actives 0.19% (n = 360,000);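 active = activation above the run's mean over test compounds plus 3 SD, cut at about 23% in these data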;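 note: signal is peak over basal fluorescence ratio across the kinetic read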
Target sequence (P08912 whole entry, looked up): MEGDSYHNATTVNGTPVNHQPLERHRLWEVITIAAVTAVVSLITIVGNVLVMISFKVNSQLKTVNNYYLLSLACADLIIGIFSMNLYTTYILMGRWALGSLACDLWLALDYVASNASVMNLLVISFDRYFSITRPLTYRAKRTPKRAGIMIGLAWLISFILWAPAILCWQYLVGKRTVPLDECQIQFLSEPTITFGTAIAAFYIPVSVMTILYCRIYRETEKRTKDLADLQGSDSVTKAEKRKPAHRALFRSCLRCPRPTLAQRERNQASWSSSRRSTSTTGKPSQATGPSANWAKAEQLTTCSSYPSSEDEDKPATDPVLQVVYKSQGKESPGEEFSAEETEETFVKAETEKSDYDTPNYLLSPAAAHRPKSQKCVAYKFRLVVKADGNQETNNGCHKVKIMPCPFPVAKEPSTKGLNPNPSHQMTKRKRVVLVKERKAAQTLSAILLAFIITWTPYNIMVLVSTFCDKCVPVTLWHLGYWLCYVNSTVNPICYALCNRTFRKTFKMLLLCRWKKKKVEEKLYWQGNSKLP
CHRM5 antagonist = CHRM5 antagonism in calcium assay; P08912; CHO-hM5 cells, Fluo-8 calcium fluorescence, ACh EC80; inhibition, % at 3 µM; actives 0.59% (n = 360,000); AID 624040;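 active = inhibition above a per-plate cutoff, the mean of that plate's test compounds plus 3 SD, cut at about 27% in these data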
CHRM4 agonist = CHRM4 agonism in calcium assay | actives 0.14% (n = 360,000) | activation, % at 3 µM | AID 624127 | P08173 | CHO-K1 hM4/Gqi5, Fluo-8 calcium fluorescence; vehicle 0%, full acetylcholine response 100%;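 active = activation above the run mean over all test wells plus 3 SD, cut at about 32% in these data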;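 note: peak over basal fluorescence ratio per well then scaled between controls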
M5 PAM = positive allosteric modulators of human muscarinic M5 receptor | activation, % at 3 µM | CHO-K1 hM5, Fluo-8 calcium, ACh EC20 PAM; 0% = ACh EC20, 100% = ACh EC100 | P08912 | actives 0.3% (n = 360,000) | AID 624038;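 active = activation above the run cutoff, the mean activation of all test compounds plus 3 SD, cut at about 18% in these data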
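System: CHO-K1 hM5 cells. Reagent: acetylcholine, EC20 level. Compound dosing: single dose, 3 µM nominal final test concentration. Timing: Post-acetylcholine fluorescence recording 140 s. Detection: Fluo-8 calcium fluorescence. Read-out: % activation, ACh-normalized. Benchmarks: ACh EC20 and EC100 wells. Repeats: singlicate, one well per test compound.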
Hits are given with their value; – = inactive; ! = not confirmed by another sample. The list is not random: actives were taken first. Their share in the collection is about 1.8%.

SMILES	CHRM4 PAM	CHRM4 antagonist	CHRM5 agonist	CHRM5 antagonist	CHRM4 agonist	M5 PAM
Cc1ccc(NC(=S)NCC(C)C)cc1	–	–	–	–	–	–
COc1ccc(S(=O)(=O)N2CCC(N3CCN(c4ccccc4OC)CC3)CC2)cc1	–	–	–	–	–	–
CC(C)C1CC(CCN)(c2ccccc2)CCO1 (centres undefined)	–	48	–	–	–	–
COc1ccc(Oc2cn[nH]c2-c2ccc(O)cc2O)cc1	–	–	–	–	–	–
NC(N)=N/N=C/c1c(Cl)cccc1Cl	–	–	29.2!	–	–	–
CC(C)n1nccc1NC(=O)Nc1ccccc1	–	–	–	–	–	–
CCOC(=O)/C(C(=Nc1ccccc1)Nc1ccccc1)=C(\C)O	–	–	–	–	–	–
C[C@H]1CN([C@@H](C)CO)C(=O)Cc2cc(NC(=O)CCC(F)(F)F)ccc2O[C@H]1CN(C)S(=O)(=O)c1ccc(F)cc1	–	63	–	–	–	–
Cc1cc(C)c2c(N)c(C(=O)NC3CC3)sc2n1	34.0	66.8	–	–	56.1	–
COc1ccccc1NC(=O)c1cc2cc(Br)ccc2cc1O	–	28	–	37	33	–
COc1cccc(NC(=O)COC(=O)c2ccc(F)cc2F)c1	–	–	–	–	–	–
CC1=Nn2c(nnc2-c2cc(-c3ccccc3)n[nH]2)SC1	–	–	–	–	–	–
CCOC(=O)c1ccc(N2C(=O)C(O)=C(C(C)=O)C2c2ccc([N+](=O)[O-])cc2)cc1 (centres undefined)	–	–	–	–	–	19
CCCc1cc(=O)oc2c(C)c(OCC(=O)NC3CCN(Cc4ccccc4)CC3)ccc12	–	–	–	–	–	–
Cc1ccc(NC(=O)CNC2CCS(=O)(=O)C2)cc1C (centres undefined)	–	–	–	–	–	–
O=C(CC[C@H]1O[C@@H](n2cnc3c(NC(=O)c4ccccc4)ncnc32)[C@H](O)[C@@H]1O)NCCc1cc2ccccc2[nH]1	–	–	–	–	–	–
CCC(C)N(C)Cc1cccc(C2(O)CCN(S(=O)(=O)c3ccc(F)c(C)c3)CC2)c1 (centres undefined)	–	66	–	–	–	–
Nc1c(Br)cc2oc(-c3ccccc3)nc2c1Br	–	–	–	–	–	–
O=[N+]([O-])c1ccc(C2=NN(c3ccccc3)C(c3ccco3)C2)cc1 (centres undefined)	–	37.5	213.6	76.9	41.1	–
CN(C)CCCN1c2ccccc2Sc2ccc(Cl)cc21	–	73	–	98	–	–
CCC/C(O)=C1\C(=O)CC(C)(C)CC1=Nc1ccccc1O	–	–	–	–	–	–
CCN(CC)CCN(C(=O)c1ccc2c(c1)OCCO2)c1nc2cc(C)cc(C)c2s1	18	–	–	–	–	–
O=C(Nc1ccc(N2CCN(C(=O)c3ccc(Cl)cc3)CC2)cc1)c1cccnc1	–	–	–	–	–	–
COC(=O)c1cc2c(ccn2-c2ccc(F)cc2)n1Cc1ccc(OC(C)=O)cc1	–	–	–	–	–	–
Cc1cc2c3c(c1)C(C)CC(C)(C)N3C(=O)C2=O (centres undefined)	–	–	–	–	–	–
CN(C)CCN(C(=O)c1ccc(C(=O)c2ccccc2)cc1)c1nc2cc3c(cc2s1)OCCO3	–	–	–	–	–	–
Cc1ccc(N2CN(CCc3ccccc3)CNC2=S)cc1	14	–	–	–	–	–
CC1(C(=O)NS(=O)(=O)c2ccccc2C(F)(F)F)CCN1C(=O)COc1ccc(Cl)cc1 (centres undefined)	–	–	–	–	–	–
CNc1cc(-c2cc(OC)ccc2OC)ncn1	–	72.9	–	–	–	–
CCCNC(=O)c1cccc(COCC(F)(F)F)c1	–	–	–	–	–	34
